In ChEMBL document CHEMBL1671681, “Distribution of serotypes, genotypes, and resistance determinants among macrolide-resistant Streptococcus pneumoniae isolates” (2010):
Converted amounts (≈) assume the structure as drawn.

Key:
Assay type in all cases: functional
Streptococcus pneumoniae [1] = assay: Antimicrobial activity against erythromycin-resistant Streptococcus pneumoniae by broth microdilution method in presence of clavulanic acid
Method in brief: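 Broth microdilution in commercial pre-made microtiter trays using cation-adjusted Mueller-Hinton broth with 3 to 5% lysed horse blood. Pneumococcal isolates were tested, and MICs were interpreted by CLSI criteria.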

Streptococcus pneumoniae [2] = assay: Antimicrobial activity against erythromycin-resistant Streptococcus pneumoniae assessed as susceptible isolates by broth microdilution method in presence of clavulanic acid
Method in brief: (§1)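 Isolates were tested by broth microdilution in commercial microtiter trays. Medium was cation-adjusted Mueller-Hinton broth supplemented with 3 to 5% lysed horse blood. MICs were interpreted by CLSI criteria. For penicillin, the pre-2008 breakpoints were applied (susceptible ≤0.06 mg/liter).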

Streptococcus pneumoniae [3] = assay: Antimicrobial activity against erythromycin-resistant Streptococcus pneumoniae assessed as resistant isolates by broth microdilution method in presence of clavulanic acid; method in brief: as §1
Streptococcus pneumoniae [4] = assay: Antimicrobial activity against erythromycin-resistant Streptococcus pneumoniae by broth microdilution method
Method in brief: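 Isolates were tested by broth microdilution in commercial microtiter trays. Medium was cation-adjusted Mueller-Hinton broth supplemented with 3 to 5% lysed horse blood. MICs were interpreted by CLSI criteria.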

Streptococcus pneumoniae [5] = assay: Antimicrobial activity against erythromycin-resistant Streptococcus pneumoniae assessed as susceptible isolates by broth microdilution method; method in brief: as §1
Streptococcus pneumoniae [6] = assay: Antimicrobial activity against erythromycin-resistant Streptococcus pneumoniae assessed as resistant isolates by broth microdilution method; method in brief: as §1

SMILES | MIC (Streptococcus pneumoniae [1]) [µg/mL] | MIC50 (Streptococcus pneumoniae [1]) [µg/mL] | MIC90 (Streptococcus pneumoniae [1]) [µg/mL] | Activity (Streptococcus pneumoniae [2]) [%] | Activity (Streptococcus pneumoniae [3]) [%] | MIC (Streptococcus pneumoniae [4]) [µg/mL] | MIC50 (Streptococcus pneumoniae [4]) [µg/mL] | MIC90 (Streptococcus pneumoniae [4]) [µg/mL] | Activity (Streptococcus pneumoniae [5]) [%] | Activity (Streptococcus pneumoniae [6]) [%]
CC1(C)S[C@@H]2[C@H](NC(=O)[C@H](N)c3ccc(O)cc3)C(=O)N2[C@H]1C(=O)O [AMOXICILLIN] | < 2 | < 2 | > 8 | 66.7 | 28.4 |  |  |  |  | 
CC[C@H]1OC(=O)[C@H](C)[C@@H](O[C@H]2C[C@@](C)(OC)[C@@H](O)[C@H](C)O2)[C@H](C)[C@@H](O[C@@H]2O[C@H](C)C[C@H](N(C)C)[C@H]2O)[C@](C)(O)C[C@@H](C)CN(C)[C@H](C)[C@@H](O)[C@]1(C)O [AZITHROMYCIN] |  |  |  |  |  | > 2 | > 2 | > 2 | 0 | 100
CO/N=C(\C(=O)N[C@@H]1C(=O)N2C(C(=O)O)=C(COC(C)=O)CS[C@H]12)c1csc(N)n1 [CEFOTAXIME] |  |  |  |  |  |  | 1 (≈ 2.2 µM) | 2 (≈ 4.39 µM) | 62.7 | 5.9
O=C(N[C@H](CO)[C@H](O)c1ccc([N+](=O)[O-])cc1)C(Cl)Cl [CHLORAMPHENICOL] |  |  |  |  |  |  | 4 (≈ 12.4 µM) | 8 (≈ 24.8 µM) | 66.7 | 33.3
CCC[C@@H]1C[C@@H](C(=O)N[C@@H]([C@H]2O[C@H](SC)[C@H](O)[C@@H](O)[C@H]2O)[C@H](C)Cl)N(C)C1 [CLINDAMYCIN] |  |  |  |  |  |  | > 2 | > 2 | 30.4 | 67.6
CC[C@H]1OC(=O)[C@H](C)[C@@H](O[C@H]2C[C@@](C)(OC)[C@@H](O)[C@H](C)O2)[C@H](C)[C@@H](O[C@@H]2O[C@H](C)C[C@H](N(C)C)[C@H]2O)[C@](C)(O)C[C@@H](C)C(=O)[C@H](C)[C@@H](O)[C@]1(C)O [ERYTHROMYCIN] |  |  |  |  |  | > 2 | > 2 | > 2 | 0 | 100
COc1c(N2CCNC(C)C2)c(F)cc2c(=O)c(C(=O)O)cn(C3CC3)c12 (stereo not drawn) [GATIFLOXACIN] |  |  |  |  |  | < 0.5 | < 0.5 | < 0.5 | 100 | 0
C[C@H]1COc2c(N3CCN(C)CC3)c(F)cc3c(=O)c(C(=O)O)cn1c23.C[C@H]1COc2c(N3CCN(C)CC3)c(F)cc3c(=O)c(C(=O)O)cn1c23.O [LEVOFLOXACIN] |  |  |  |  |  |  | 1 | 1 | 100 | 0
CC(=O)NC[C@H]1CN(c2ccc(N3CCOCC3)c(F)c2)C(=O)O1 [LINEZOLID] |  |  |  |  |  |  | 1 (≈ 2.96 µM) | 1 (≈ 2.96 µM) | 100 | 0
C[C@@H](O)[C@H]1C(=O)N2C(C(=O)O)=C(S[C@@H]3CN[C@H](C(=O)N(C)C)C3)[C@H](C)[C@H]12 [MEROPENEM] |  |  |  |  |  |  | 0.5 (≈ 1.3 µM) | 1 (≈ 2.61 µM) | 33.3 | 34.3
COc1c(N2C[C@@H]3CCCN[C@@H]3C2)c(F)cc2c(=O)c(C(=O)O)cn(C3CC3)c12 [MOXIFLOXACIN] |  |  |  |  |  |  |  |  | 100 | 0
CC1(C)S[C@@H]2[C@H](NC(=O)Cc3ccccc3)C(=O)N2[C@H]1C(=O)O [PENICILLIN G] |  |  |  |  |  |  | 2 (≈ 5.98 µM) | 4 (≈ 12 µM) | 24.5 | 68.6
CN(C)[C@@H]1C(O)=C(C(N)=O)C(=O)[C@@]2(O)C(O)=C3C(=O)c4c(O)cccc4[C@@](C)(O)[C@H]3C[C@@H]12 [TETRACYCLINE] |  |  |  |  |  |  | ≥ 8 | ≥ 8 | 24.5 | 74.5
CN[C@H](CC(C)C)C(=O)N[C@H]1C(=O)N[C@@H](CC(N)=O)C(=O)N[C@H]2C(=O)N[C@H]3C(=O)N[C@H](C(=O)N[C@H](C(=O)O)c4cc(O)cc(O)c4-c4cc3ccc4O)[C@H](O)c3ccc(c(Cl)c3)Oc3cc2cc(c3O[C@@H]2O[C@H](CO)[C@@H](O)[C@H](O)[C@H]2O[C@H]2C[C@](C)(N)[C@H](O)[C@H](C)O2)Oc2ccc(cc2Cl)[C@H]1O [VANCOMYCIN] |  |  |  |  |  |  | < 0.5 | < 0.5 | 100 | 0
